Compound activity deposited in PubChem by several laboratories.
Most compounds without a hit are left out; they make up all but 1.9% or so of the library.
Tb hexokinase – T. brucei hexokinase 1 inhibition. recombinant TbHK1, G6PDH-coupled NADH A340. inhibition, % at 10 µM. 220,000 tested, 0.11% active;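 active means inhibition of 50% or more in the single-dose primary screen; inactive means inhibition below 50%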
RanGTP-Impb inh – inhibitors of RanGTP-importin-beta interaction, primary screen, biochemical, FRET, CFP-Ran, YFP-importin-beta, homogeneous; cell-free CFP-Ran/YFP-importin-beta FRET ratio; inhibition, % (concentration not given with the values); 300,000 tested, 1.1% active; AID 2216;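 active means more than half of the replicate wells show a fall in the fluorescence ratio signal beyond about 16%, limit read from the data, passing the limit was not always enough; inconclusive means exactly half of the replicate wells pass the set limit; inactive means fewer than half of replicates pass the limit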;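 further: 0% = DMSO wells and 100% = Ran loaded with GDP instead of GTP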
Hck Nef HTS – human Hck-Nef kinase inhibition; inhibition, % at 20 µM; Recombinant Hck-YEEI plus Nef, Z-Lyte FRET kinase assay; P08631; 220,000 tested, 0.68% active; AID 463187;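 active means Hck-Nef kinase inhibition above about 50%, limit read from the data; inactive means inhibition below that limit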;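 further: 0% = DMSO with Hck plus Nef and 100% = Hck alone without Nef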
Runt-CBFb FRET – Runt domain-CBFb interaction inhibition; Cerulean-Runt/Venus-CBFb FRET ratio 530/480, 1 h; inhibition, % at 20 µM; 220,000 tested, 0.46% active; AID 1496;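 active means inhibition over about 50% at 20 µM in the single-dose screen, limit read from the data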;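 further: 0% = DMSO wells and 100% = excess unlabeled CBFb competitor control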
Target sequence (Q01196 whole entry, looked up, the tested form may be a part): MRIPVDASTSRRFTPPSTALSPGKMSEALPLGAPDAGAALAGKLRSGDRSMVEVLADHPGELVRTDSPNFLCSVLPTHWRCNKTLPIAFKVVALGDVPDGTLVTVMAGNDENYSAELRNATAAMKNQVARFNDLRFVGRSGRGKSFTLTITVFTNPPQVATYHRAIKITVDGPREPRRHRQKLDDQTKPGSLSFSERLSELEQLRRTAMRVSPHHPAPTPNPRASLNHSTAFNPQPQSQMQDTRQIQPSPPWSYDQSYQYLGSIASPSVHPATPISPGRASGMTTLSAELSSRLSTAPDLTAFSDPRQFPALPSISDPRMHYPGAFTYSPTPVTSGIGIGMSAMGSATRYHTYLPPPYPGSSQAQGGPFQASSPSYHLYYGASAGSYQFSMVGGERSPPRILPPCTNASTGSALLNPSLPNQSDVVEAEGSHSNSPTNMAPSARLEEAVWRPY
Target sequence (Q13951 whole entry, looked up, the tested form may be a part): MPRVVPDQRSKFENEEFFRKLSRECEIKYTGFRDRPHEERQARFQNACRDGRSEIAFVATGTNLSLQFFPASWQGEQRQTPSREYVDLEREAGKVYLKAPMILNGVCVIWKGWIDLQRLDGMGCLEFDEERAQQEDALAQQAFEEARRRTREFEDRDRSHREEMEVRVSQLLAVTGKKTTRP
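Buffer or medium: Tris pH 7.5 buffer with BSA. Assay system: Cerulean-labeled Runt domain protein. Amount: each fluorescent fusion protein 100 nM. Read-out basis: loss of energy transfer signal. Incubation: 1 h compound exposure, room temperature. Probe or stimulus: Venus-CBFb binding partner, 100 nM. Detection: FRET, excitation 422 nm, emission at 530 and 480 nm.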
Runt-SMMHC FRET – Runt domain-CBFb-SMMHC interaction inhibition; AID 1434; Cerulean-Runt/Venus-CBFb-SMMHC FRET ratio 530/480, 1 h; inhibition, % at 20 µM; 220,000 tested, 0.74% active;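 active means mean inhibition across duplicate retests at 20 µM reaching about 50%, limit read from the data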;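 further: 0% = DMSO wells and 100% = wells with excess untagged CBFb-SMMHC; inhibitors lower the FRET ratio by blocking Runt binding to CBFb-SMMHC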
Hck Nef conf – Hck-Nef kinase inhibition, confirmation; 1,300 tested, 28% active; calls only at 10 µM; shares compounds with Hck Nef HTS; Recombinant Hck-YEEI:Nef, Z-Lyte FRET kinase assay;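 active means average inhibition of at least 50%, with Z-scores no higher than 3 in both the phospho-tyrosine peptide and fluorescence counterscreens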
Starred values were filed as active, the others as inactive; i = inactive; ? = inconclusive; . = no result given; + = active, no number.

SMILES	Tb hexokinase	RanGTP-Impb inh	Hck Nef HTS	Runt-CBFb FRET	Runt-SMMHC FRET	Hck Nef conf
N=c1c(S(=O)(=O)c2ccc(Br)cc2)cc2c(=O)n3ccccc3nc2n1Cc1ccco1	.	4	.	.	.	.
Cc1cc(=O)oc2cc(OC(=O)c3ccco3)ccc12	-16	3	127*	12	20	i
CCN(CC)c1ccc(C(=O)OCc2cc(=O)oc3cc(O)ccc23)cc1	-21	8	18	50*	119*	.
COc1ccccc1Nc1nc(-c2ccccc2)nc2ccccc12	-3	-1	5	-2	3	.
CCN(CC)c1ccc(C(=O)Nn2cnc3ccccc3c2=O)cc1	.	1	.	.	.	.
N#CC1(C#N)C(C(N)=O)C1c1ccccc1 (stereo not drawn)	4	?	0	-1	-10	.
O=C(CN1C(=O)CCSc2ccc(S(=O)(=O)N3CCOCC3)cc21)Nc1ccccc1Cl	.	-1	.	.	.	.
Cc1ccccc1-n1c(SCC(=O)NCc2cccs2)nc2ccccc2c1=O	-1	2	2	1	1	.
O=c1c(C(c2ccccc2)c2c(O)sc3ccccc3c2=O)c(O)sc2ccccc12	5	19*	68*	-3	-9	+
COc1ccc(S(=O)(=O)N2CCOCC2)cc1NC(=O)CSc1n[nH]c(C(C)C)n1	-4	2	3	2	-7	.
CC1(C)Cc2c(cnn2-c2ccccc2)-c2c1c1ccccc1n2CC(O)CBr (stereo not drawn)	-14	-7	1	38	-10	.
O=C(O)C(=O)/C(=C\c1ccsc1)c1ccc2ccccc2n1	.	20*	.	.	.	.
Cc1cc(-n2ccnc2)n2c(nc3ccccc32)c1C#N	-17	3	6	37	48	.
S=c1[nH]nc(-c2ccco2)n1/N=C/c1c(Cl)cccc1Cl	-23	?	61*	13	14	i
N#Cc1ccccc1NC1=CC(=O)CCC1	-19	58*	1	-2	2	.
Cc1ccc(NC(=O)Nc2sc(=S)n(C)c2C)cc1	-10	2	92*	4	-1	i
CCNC(=O)NC1(C(=O)Nc2ccc3c(c2)OCCO3)CCCCC1	3	-2	1	.	-9	.
CC(C)NC(=O)c1cc2cc([N+](=O)[O-])ccc2s1	-4	1	3	-3	1	.
Cc1cc(C)c(NC(=O)c2cccc3c2C(=O)N(C2CCCCC2)C3)c(C)c1	.	2	.	.	.	.
NC(=S)N/N=C/c1coc2cc(Br)ccc2c1=O	-23	6	30	1	-5	.
CCOc1ccccc1/C=N/NC(=O)c1cccc(S(=O)(=O)N2CCOCC2)c1	-19	-2	30	-1	-4	.
Cc1cc(C=C2C(=O)c3ccccc3C2=O)c(C)n1-c1cccc(C(=O)O)c1	3	2	74*	-34	-114	+
Cc1ccc(C(=O)N=c2sccn2C)o1	.	-2	.	.	.	.
Cc1ccc(-n2c(O)c(C=Nc3ccccc3-c3n[nH]c(=S)[nH]c3=O)c3ccccc3c2=O)cc1C	1	-1	84*	-6	-4	+
Cc1ccc(NC(=O)C2CCN(S(=O)(=O)c3ccc4c(c3)CCCC(=O)N4)CC2)cc1N(C)C	.	1	.	.	.	.
SMILES	Tb hexokinase	RanGTP-Impb inh	Hck Nef HTS	Runt-CBFb FRET	Runt-SMMHC FRET	Hck Nef conf
COC(=O)C1=C(N)Oc2cc(C)n(CC3CCCO3)c(=O)c2C1c1ccc(Cl)cc1 (stereo not drawn)	2	11	-1	0	-1	.
Cc1ccsc1/C=N/Nc1ncnc2nc[nH]c12	-52	-3	76*	2	-5	+
Cc1cc(=O)[nH]c(/N=C(\N)Nc2ccc(Oc3ccccc3)cc2)n1	-13	1	52*	0	0	i
O=C1NN(c2cccc(Br)c2)C(=O)/C1=C/c1ccc(-c2cc([N+](=O)[O-])ccc2O)o1	12	-10	98*	-17	-40	+
O=C(Nc1cccc(S(=O)(=O)NC2=NCCC2)c1)c1cc(-c2ccco2)nc2ccccc12	12	-6	87*	9	-7	+
CCCCN1C(=O)C(O)(CC(=O)c2ccccn2)c2ccccc21 (stereo not drawn)	-5	-2	17	0	2	.
N=c1oc2cc(O)ccc2cc1C(=O)Nc1nc2ccccc2s1	-15	136*	81*	19	63*	.
CC1=Nc2ccccc2/C1=C\c1nc(-c2ccc(C(F)(F)F)cc2)oc1O	-7	-30	1	-31	-75	.
CC(=O)COc1nc2c(c(-c3ccco3)c1C#N)CCc1ccccc1-2	-32	11	56*	5	3	i
CCSc1nc2c(cnn2-c2ccccc2)c(=O)n1N	-6	0	59*	0	1	+
CCOc1cc(N2CCOCC2)c(OCC)cc1NC(=O)c1ccc2ccccc2n1	-11	-2	64*	2	-2	i
CCC(C)(C)n1nnnc1C(c1cc2ccc(OC)cc2[nH]c1=O)N1CCc2ccccc2C1 (stereo not drawn)	-21	16*	3	-20	-5	.
Oc1oc(-c2ccccc2)nc1C=Nc1ccccc1	-9	-2	-1	2	4	.
COC(C)(C)c1cc(C(C)(C)C)nc(N)n1	3	2	102*	-2	-3	i
CCn1c(CNC(=O)c2cccc(C)c2)nnc1SCC(=O)Nc1nnc(C)s1	.	-1	.	.	.	.
O=S(=O)(c1ccc(Oc2ccc(S(=O)(=O)N(CCO)CCO)cc2)cc1)N(CCO)CCO	2	-2	21	0	1	.
O=C1COc2ccc(-c3csc(NCCc4ccccc4)n3)cc2N1	-3	-2	128*	8	6	+
Fc1cccc(Cl)c1CSc1nnc(CN2CCOCC2)n1-c1ccccc1	2	-1	96*	0	0	i
O=C(OCC(=O)N1CCN(C(=O)c2ccco2)CC1)c1cc(-c2ccc(Cl)c(Cl)c2Cl)nc2ccccc12	-26	4	50*	-16	-7	+
COc1ccc(S(=O)(=O)N2CCCC2CNC(=O)C(=O)Nc2ccc(C)cc2)cc1 (stereo not drawn)	.	-1	.	.	.	.
COc1ccc(CN2CCCC(C(=O)Nc3cccc(-n4cnnn4)c3)C2)c(C)c1C (stereo not drawn)	.	3	.	.	.	.
COc1ccc2[nH]c(O)c(N=NC(=O)Cc3cccs3)c2c1	-36	0	51*	-3	-2	i
Cc1cc(C)nc(NS(=O)(=O)c2ccc(NC(=O)C3(c4ccccc4)CCCC3)cc2)n1	-4	?	1	-2	-1	.
CCc1nc2cccnc2n1-c1ccc(CC(=O)NCCOC)cc1	.	1	.	.	.	.
CSc1ncc(Cl)c(C(=O)NCc2cccnc2)n1	.	0	.	.	.	.
O=C(CCc1ccccc1)c1c(O)cc(O)cc1O	-37	-1	69*	2	3	i
Cc1cccc(NC(=O)c2cc3cc([N+](=O)[O-])ccc3s2)n1	-6	?	51*	-3	-4	i
